Hits are enriched below; roughly 2.2% of the tested compounds scored in any of these assays.
PKD1 inh: blocks activity of human protein kinase D1; Q15139; PKD1 kinase fluorescence polarization assay; inhibition, % (test concentration not listed); 200,000 compounds, 0.056% hits; AID 797; in the data active means inhibition above about 50%
FLuc inhib CS: counter-screen for luciferase assay inhibitors: firefly luciferase inhibition | ATPLite firefly luciferase biochemical luminescence, 10 min | P08659 | 200,000 compounds, 1.5% hits | inhibition, % at 10 µM;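 active means inhibition above about 50% when tested at 10 µM, limit read from the data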
Wee1 degr inh: blocks degradation of human Wee1 kinase; HeLa Luc-Wee1K328M stability, luciferase luminescence; 100% = proteasome inhibitor MG132 effect; reporter increase, % at 5 µM; 220,000 compounds, 1.2% hits; AID 1321;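 active means activation above the mean of all tested compounds plus 3 SD, set per screening run, cut at about 8.8% in these data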;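 further: cells exposed to compound for 20 h before luminescence read; 0% = DMSO alone and 100% = MG132 at 30 µM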
Target sequence (P30291 whole entry K328M): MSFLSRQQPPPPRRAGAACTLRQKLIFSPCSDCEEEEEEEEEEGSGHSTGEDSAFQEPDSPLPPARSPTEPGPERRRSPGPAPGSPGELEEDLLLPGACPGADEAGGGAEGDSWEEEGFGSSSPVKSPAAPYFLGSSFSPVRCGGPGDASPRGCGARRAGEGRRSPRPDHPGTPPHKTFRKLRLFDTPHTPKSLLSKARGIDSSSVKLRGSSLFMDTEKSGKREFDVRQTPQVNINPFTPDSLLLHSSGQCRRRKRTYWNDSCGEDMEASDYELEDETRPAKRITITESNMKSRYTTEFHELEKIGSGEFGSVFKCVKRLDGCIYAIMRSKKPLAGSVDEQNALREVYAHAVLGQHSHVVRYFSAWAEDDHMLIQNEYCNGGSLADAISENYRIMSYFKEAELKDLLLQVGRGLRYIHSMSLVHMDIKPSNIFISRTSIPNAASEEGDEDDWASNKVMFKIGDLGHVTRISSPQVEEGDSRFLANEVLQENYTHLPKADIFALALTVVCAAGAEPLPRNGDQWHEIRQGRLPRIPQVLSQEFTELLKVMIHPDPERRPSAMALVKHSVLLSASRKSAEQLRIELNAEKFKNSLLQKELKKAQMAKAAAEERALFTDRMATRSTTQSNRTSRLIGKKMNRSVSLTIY
PPC-1+TRAIL kill: compounds killing PPC-1 cancer cells with TRAIL present (potentiator screen, no TRAIL-free arm). PPC-1 cells + TRAIL, ATPLite viability luminescence. cell killing (% activity), % at 4 µM or 5 µM. 220,000 compounds, 0.41% hits. AID 1443;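 active means cell killing above 50% in the first pass at 4 µM, then a duplicate retest at 5 µM averaging 50% or more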;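 further: plate controls were cells with TRAIL plus DMSO for no effect and medium-only wells lacking cells for full effect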
FLuc stim CS: affects firefly luciferase, flagging false hits in luciferase stimulation screens | ATPlite luciferase biochemical, luminescence, 10 min; 0 = ATP-free wells, 1 = DMSO control | 200,000 tested, under 10 active | P08659 | AID 1027 | activation factor at 10 µM;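 active means luciferase activation factor, scaled between plate controls, of at least 2 with compound at 10 µM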
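Assay system: Luciferase/luciferin detection reagent, cell-free biochemical luciferase assay / Read-out: luciferase activation / Benchmarks: No-ATP low control, compound-free enzyme-plus-ATP high control / Medium: PBS buffer for ATP / Detection: luminescence measurement of luciferase light output / Schedule: 10 min at ambient temperature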
C8 TRAIL sens: caspase-8 TRAIL sensitization; NB7+C8 cells + TRAIL, ATPlite viability luminescence; inhibition (viability loss, TRAIL sensitization), % at 10 µM; 360,000 compounds, 1% hits;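 active means compounds causing at least 50% loss of cell viability in the single-dose screen, relative to plate controls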
Wee1 degr conf: human Wee1 degradation inhibition, confirmation | AID 1410 | shares compounds with Wee1 degr inh | 1,100 compounds, 4% hits | activation, % at 5 µM | HeLa Luc-Wee1K328M degradation, luminescence; vehicle 0%, proteasome-blocked wells 100%; in the data active means activation above about 8.9%
PPC1 cytotox: kills PPC-1 cells; 1,200 compounds, 50% hits; cytotoxicity, % at 5 µM; shares compounds with PPC-1+TRAIL kill; PPC-1 viability, ATPlite luminescence, overnight; AID 1447;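 active means reconfirmed compounds whose average cytotoxicity reaches 50% or more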;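 further: 0% = DMSO-treated cells and 100% = wells holding medium but no cells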
* hit, by the source's call; · = not tested or not shown.

SMILES | PKD1 inh | FLuc inhib CS | Wee1 degr inh | PPC-1+TRAIL kill | FLuc stim CS | C8 TRAIL sens | Wee1 degr conf | others
Cc1nc2ccc(NC(=O)Cc3ccsc3)cc2s1 | 0 | 33 | 4 | 7 | 0.7 | 22 | · | PPC1 cytotox=10
Clc1ccc(-c2cn3cc(Cl)ccc3n2)cc1 | · | · | · | · | · | 41 | ·
CCCCC(=O)Nc1ccccc1Oc1ccccc1 | 3 | -1 | 6 | -6 | 1 | -3 | · | PPC1 cytotox=-14
COc1ccc(N2CCN(c3ccc(NC(=O)C4CCCCC4)cc3C#N)CC2)cc1 | -6 | -4 | 3 | -5 | 1 | -6 | · | PPC1 cytotox=8
O=C(CN1C(=O)C(=O)N(C2CCCC2)C1=O)Nc1ccc(F)cc1F | · | · | · | · | · | 0 | ·
CC(=O)Nc1ccc(S(=O)(=O)NC2(C(F)(F)F)NC(=O)N(Cc3ccccc3)C2=O)cc1 (stereo not given) | · | · | · | · | · | -5 | ·
CCCNC(=O)c1ccc2c(c1)CCN2S(C)(=O)=O | -3 | 0 | 3 | -5 | 1 | 1 | ·
CC1(C)Cc2nc3sc4c(N(CCO)CCO)ncnc4c3cc2CO1 | 4 | 2 | 2 | 15 | 1 | 3 | ·
O=C(NC1CCCCC1)C(c1ccccc1F)n1c(=O)c(-c2cc3ccccc3[nH]2)nc2ccccc21 (stereo not given) | · | · | · | · | · | -14 | ·
Cc1ccc(NC(=O)c2cc3c(s2)CCCC3)cc1 | -6 | 42 | 16* | -8 | 0.6 | 21 | 2
COc1ccc(-c2n[nH]c(=S)n2/N=C/C=C/c2ccccc2OC)cc1 | -11 | 3 | 11* | 12 | 1 | -31 | 7
NS(=O)(=O)c1ccc(NC(=O)C(=O)NCCC(=O)O)cc1 | · | · | -1 | 7 | · | -15 | ·
CNC(=O)C(=O)NCCc1ccc(Cl)cc1 | -9 | -10 | 20* | 22 | 1.1 | -8 | 0
Cc1ccc(N(CC(O)CN2C(=O)NC(C)(C)C2=O)S(=O)(=O)c2ccc(C)cc2)cc1 (stereo not given) | · | · | 13* | 15 | · | -26 | 0
Cc1cc(C(=O)CSc2nc3ccccc3o2)c(C)n1CC1CCCO1 (stereo not given) | 1 | 22 | 11* | 15 | 0.8 | 38 | 1
Cc1ccc(Nc2nc(-c3ccncc3)cs2)cc1 | 1 | 35 | 18* | 20 | 0.6 | 24 | 7
O=c1cc(NCc2ccccc2)nc2ccccn12 | -6 | 5 | 12* | 6 | 1 | -7 | 0
CN1CCN(c2oc(Cc3cccc4ccccc34)nc2C#N)CC1 | · | · | 13* | -20 | · | 11 | 0
COc1cc(C(=O)N/N=C(\C)c2ccccn2)cc(OC)c1OC | · | · | · | · | · | 12 | ·
O=C(Nc1ccc2c(c1)OCO2)c1ccncc1 | 3 | 1 | -1 | -2 | 1 | 2 | ·
CCc1c(C)n2nc(C)cc2[nH]c1=O | -8 | 1 | -2 | 14 | 1 | -19 | · | PPC1 cytotox=12
CCOC(=O)N1CCC(N2C(=O)c3ccccc3C2Nc2ccc(S(=O)(=O)N3CCCCC3)cc2)CC1 (stereo not given) | -5 | -10 | 1 | 5 | 1.1 | · | ·
C=CCn1c(SCC(=O)NC(=O)NCCC)nnc1C1CCCCC1 | -6 | 4 | -1 | -1 | 1 | -8 | · | PPC1 cytotox=3
O=C1NC(c2ccc(Cl)cc2)Nc2ccccc21 (stereo not given) | -1 | 2 | -1 | 10 | 1 | 25 | ·
O=C1c2cccc3c([N+](=O)[O-])ccc(c23)C(=O)N1Cc1cccnc1 | 0 | -5 | 3 | 26 | 1.1 | 2 | · | PPC1 cytotox=14
SMILES | PKD1 inh | FLuc inhib CS | Wee1 degr inh | PPC-1+TRAIL kill | FLuc stim CS | C8 TRAIL sens | Wee1 degr conf | others
O=C(/C=N\O)NCCCNCc1ccccc1 | -3 | 0 | 16* | 13 | 1 | -13 | 1
C(=N\Nc1nc2ccccc2s1)/c1ccco1 | 6 | 62* | 12* | 37 | 0.4 | 25 | 3
CCNS(=O)(=O)c1ccc(NS(=O)(=O)c2cc(C)ccc2C)cc1 | -2 | -6 | 13* | 12 | 1.1 | -11 | 0
COc1ccc(C2N=C(c3ccccc3)C(C)(C)N2O)cc1 (stereo not given) | 4 | -2 | 31* | -2 | 1 | -11 | 1
CS(=O)(=O)N1CCc2cc(C(=O)NC3CC3)ccc21 | -6 | -3 | 14* | 2 | 1 | 4 | 3
O=C(N=Nc1c(O)[nH]c2ccc(Br)cc12)c1ccccc1-n1cccc1 | -4 | -6 | 12* | 4 | 1.1 | 20 | 21*
CC(=O)Nc1ccc(S(=O)(=O)NC2CC(=O)N(c3ccc4c(c3)OCCO4)C2)cc1 (stereo not given) | · | · | · | · | · | -7 | ·
CCN(CC)CCn1c(SCC(=O)Nc2cccc(OC)c2)nc2c(sc3ccccc32)c1=O | -5 | -4 | 12* | 7 | 1 | -7 | 5
O=C1NC(=O)c2cc(NC(=O)C3CCCO3)ccc21 (stereo not given) | 0 | -7 | 16* | 0 | 1.1 | -12 | 2
COc1ccc2cc(C(N)=O)c(=Nc3ccccc3)oc2c1 | -2 | -4 | 11* | · | 1 | 6 | 5
COc1ccccc1C(=O)N=c1sc2c(C)ccc(OC)c2n1C | · | · | 1 | 27 | · | -4 | ·
O=C(CN1C(=O)C2C3CC(C(Br)C3Br)C2C1=O)Nc1ccc(C(=O)O)cc1 (stereo not given) | · | · | -2 | 0 | · | 0 | ·
OCCNCC(O)Cn1ccc2ccccc21 (stereo not given) | -9 | -9 | -2 | 8 | 1.1 | -1 | · | PPC1 cytotox=6
N#CCCn1c(O)c(N=NC(=O)CNC(=O)c2cccs2)c2ccccc21 | · | · | 15* | 10 | · | -5 | -1
C(=C\c1nnc2c3ccccc3ncn12)/c1ccccc1 | 1 | 17 | 12* | 36 | 0.8 | 12 | 8
COc1cccc(-c2cc(C(=O)Nc3cc(OC)c(OC)c(OC)c3)no2)c1 | -4 | -6 | 2 | 27 | 1.1 | -1 | ·
Nc1nc(COc2ccccc2)cs1 | 0 | -3 | 3 | 0 | 1 | 6 | ·
Cc1ccc(Nc2nc(Oc3ccc(OCc4ccccc4)nn3)nc(N3CCOCC3)n2)cc1 | -12 | -3 | 0 | 16 | 1 | 29 | · | PPC1 cytotox=13
C=CCNc1nc(Cl)nc(Nc2ccc(OC)cc2)n1 | 0 | -3 | -1 | 9 | 1 | 0 | ·
O=C(Cn1c(=O)sc2ccccc21)Nc1ccccc1 | 4 | -6 | -1 | -3 | 1.1 | 7 | ·
Cc1nnc(SCC(=O)Nc2nsc(-c3ccc(C(C)(C)C)cc3)n2)s1 | 3 | 11 | 18* | 29 | 0.9 | 34 | 1
C(=N\Nc1nc2ccccc2s1)/c1cccs1 | -4 | 48 | 14* | 32 | 0.5 | 21 | 5
O=[N+]([O-])c1ccc(Sc2cccc[n+]2[O-])c2nonc12 | · | · | 40* | 34 | · | 19 | 43* | PPC1 cytotox=31
COc1ccc(NC(=O)CN2CCC(NC(=O)C3CCCCC3)CC2)cc1 | -5 | -6 | 15* | 7 | 1.1 | -2 | 1
Cn1cc(C(=O)N/N=C/c2c(O)ccc3ccccc23)ccc1=O | 1 | 4 | -2 | 32 | 1 | 29 | · | PPC1 cytotox=25
CCOc1ccc(C/C(N)=N/n2cnnc2)cc1 | -9 | -6 | 2 | 15 | 1.1 | -16 | · | PPC1 cytotox=17

Screening results deposited in PubChem BioAssay by several laboratories.
